According to ChEMBL document CHEMBL5500359, “Identification of a new bisindolinone arresting IGROV1 cells proliferation” (Eur J Med Chem, 2024):

Columns and labels:
Format in all cases: functional
Prostatic carcinoma cell = assay: Cytotoxicity against human Prostate carcinoma cells incubated for 48 hrs by SRB assay
Summary of the method: (§1)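 NCI-60 five-concentration screen: lines seeded 5×10^3–4×10^4 cells/well depending on line; compound diluted in fresh medium at scalar concentrations 0–100 or 0–1000 μM; 48 h exposure, in situ fixation, sulforhodamine B protein staining, optical density read; GI50, TGI and LC50 per NCI procedures; panel mean = mean graph midpoint.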

Melanoma cell line = assay: Cytotoxicity against human Melanoma cells incubated for 48 hrs by SRB assay; summary of the method: as §1
NSCLC = assay: Cytotoxicity against human NSCLC cells incubated for 48 hrs by SRB assay; summary of the method: as §1

Structure (SMILES)	LC50 (Prostatic carcinoma cell) [µM]	LC50 (Melanoma cell line) [µM]	LC50 (NSCLC) [µM]
COc1ccc2c(c1)/C(=C\c1cc(C(C)(C)C)cc(/C=C3/C(=O)N(C)c4ccc(OC)cc43)c1O)C(=O)N2C	67.6	9.55	31.6
O=C1Nc2cccc(F)c2/C1=C\c1cccc(/C=C2/C(=O)Nc3cccc(F)c32)c1	18.6	9.33	33.1
CC(C)(C)c1cc(/C=C2/C(=O)Nc3ccc(F)cc32)c(O)c(/C=C2/C(=O)Nc3ccc(F)cc32)c1	4.74	33.9	47.9
CC(C)(C)c1cc(/C=C2/C(=O)Nc3cccc(F)c32)c(O)c(/C=C2/C(=O)Nc3cccc(F)c32)c1	36.3	13.2	15.8
COc1ccc2[nH]c(Cl)c(/C=C3/C(=O)N(C)c4cc5c(cc43)/C(=C\c3c(Cl)[nH]c4ccc(OC)cc34)C(=O)N5C)c2c1	7.94	12.9	24.6
CC(C)(C)c1cc(/C=C2/C(=O)Nc3cc(Cl)ccc32)c(O)c(/C=C2/C(=O)Nc3cc(Cl)ccc32)c1	38	30.9	47.9
Cc1cc2c(cc1O)/C(=C\c1cc(C(C)(C)C)cc(C=O)c1O)C(=O)N2	57.5	37.1	51.3
COc1cc2c(cc1C)NC(=O)/C2=C/c1ccc2ccc3ccc(/C=C4/C(=O)Nc5cc(C)c(OC)cc54)nc3c2n1		55	52.5
COc1cc2c(/C=C3/C(=O)N(C)c4cc5c(cc43)/C(=C\c3c(Cl)[nH]c4cc(C)c(OC)cc34)C(=O)N5C)c(Cl)[nH]c2cc1C	20.4	22.4	51.3
O=C1Nc2cc(Cl)ccc2/C1=C\c1cccc(/C=C2/C(=O)Nc3cc(Cl)ccc32)c1	28.2	19.5	45.7
COc1ccc2c(c1)/C(=C\c1ccc3ccc4ccc(/C=C5/C(=O)N(C)c6ccc(OC)cc65)nc4c3n1)C(=O)N2C	56.2	30.2	85.1
O=C1Nc2ccc(Cl)cc2/C1=C\c1ccc2ccc3ccc(/C=C4/C(=O)Nc5ccc(Cl)cc54)nc3c2n1		51.3	52.5
COc1cc2c(c(OC)c1OC)C(=Cc1cc(C(C)(C)C)cc(/C=C3\C(=O)Nc4cc(OC)c(OC)c(OC)c43)c1O)C(=O)N2	12.6	8.13	14.8
